Experimental data from ChEMBL document CHEMBL4373677, “The cytotoxic potential of cationic triangulenes against tumour cells” (Medchemcomm, 2019).
Activity calls are given as the source filed them. The rule behind the calls is not given here.

Key:
HCT-116 [1] = test: Antiproliferative activity against human HCT116 cells assessed as reduction in cell viability at 10 uM after 4 days by [3H]-thymidine incorporation assay relative to control; format: functional
In short: (§1)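 MDA-MB-231 and HCT116 cells (ATCC) seeded at 3000 cells/well on tissue-culture-treated plates as monolayers and incubated 3 days. Compound then added for four days. 3H-thymidine pulse of 0.04 µCi/well for 5 h before harvest. Proliferation read as 3H-thymidine incorporation into S-phase DNA. Mean % of untreated cells is reported; IC50 is the concentration giving 50% inhibition.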

[2] = Stability of carbenium ionic form, pKR+ of the compound by spectrophotometric analysis; format: physicochemical
In short: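 Calibration of molar absorbance at the 330 nm peak, made with the compound in 0.1 M acetic acid, where the alcohol is completely ionised. pKR+ derived from the absorbance relationship in eqn (1).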

MDA-MB-231 [3] = test: Antiproliferative activity against human MDA-MB-231 cells assessed as reduction in cell viability at 10 uM after 4 days by [3H]-thymidine incorporation assay relative to control; format: functional; in short: as §1
MDA-MB-231 [4] = test: Antiproliferative activity against human MDA-MB-231 cells assessed as reduction in cell viability after 4 days by [3H]-thymidine incorporation assay; format: functional, cell-based; in short: as §1
HCT-116 [5] = test: Antiproliferative activity against human HCT116 cells assessed as reduction in cell viability after 4 days by [3H]-thymidine incorporation assay; format: functional, cell-based; in short: as §1
HCT-116 [6] = test: Antiproliferative activity against human HCT116 cells cultured as 3D-spheroids assessed as reduction in cell viability after 4 days by [3H]-thymidine incorporation assay; format: functional, cell-based
In short: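 HCT116 spheroids: 4000 cells/well seeded in ultra-low attachment plates, then centrifuged at 1000 × g for 10 min to start spheroid formation. After 3 days, compounds added for four days. 3H-thymidine (0.08 µCi/well) added 16 h before harvest. Inhibition read as thymidine incorporation relative to untreated cells. IC50 is the concentration giving 50% inhibition.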

MDA-MB-231 [7] = test: Induction of DNA double strand breaks in human MDA-MB-231 cells assessed as gammaH2AX phosphorylation at 1 uM incubated for 16 hrs by flow cytometry (reference value: 6.1 +/-0.7%); format: functional
MDA-MB-231 [8] = test: Induction of DNA double strand breaks in human MDA-MB-231 cells assessed as gammaH2AX phosphorylation at 10 uM incubated for 16 hrs by flow cytometry (reference value: 6.1 +/-0.7%); format: functional
MDA-MB-231 [9] = test: Induction of DNA double strand breaks in human MDA-MB-231 cells assessed as gammaH2AX phosphorylation at 5 uM incubated for 16 hrs by flow cytometry (reference value: 6.1 +/-0.7%); format: functional
[10] = Dissociation constant, pKa of the compound; format: physicochemical
MDA-MB-231 [11] = test: Cell cycle arrest in human MDA-MB-231 cells assessed as accumulation at S-phase at 1 uM incubated for 16 hrs by flow cytometry; format: functional, cell-based
In short: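 Cells seeded at 106 per well in 6-well plates, exposed to compound for 16 h, harvested, washed, blocked in 1% FCS/PBS. Stained with anti-γH2AX (phospho-Ser139, 1:500, 2 h, room temperature), then Alexa 488 anti-mouse Fab (1:400, 1 h, room temperature, dark). Counterstained with RNase (1 µg/mL) plus propidium iodide (10 µg/mL) for 30 min. Cell-cycle profiles read by flow cytometry.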

dsDNA = test: Binding affinity to 12-mer duplex oligonucleotide (unknown origin) assessed as melting temperature at 5 uM in sodium phosphate buffer at pH 7 by UV-VIS spectrophotometry (reference value: 52.8 degC); format: nucleic-acid assay
Calf thymus DNA [12] = test: Binding affinity to calf thymus DNA assessed as binding constant at 25 uM in sodium phosphate buffer solution at pH 7 by UV-Visible spectrophotometry; format: nucleic-acid assay; details: Bos taurus
MDA-MB-231 [13] = test: Antiproliferative activity against human MDA-MB-231 cells assessed as cell viability at 10 uM after 4 days by [3H]-thymidine incorporation assay relative to control; format: functional; details: read-out: Activity; in short: as §1
HCT-116 [14] = test: Antiproliferative activity against human HCT116 cells assessed as cell viability at 10 uM after 4 days by [3H]-thymidine incorporation assay relative to control; format: functional; details: read-out: Activity; in short: as §1
MDA-MB-231 [15] = test: Cell cycle arrest in human MDA-MB-231 cells assessed as accumulation at G1 phase at 1 to 10 uM incubated for 16 hrs by flow cytometry; format: functional, cell-based
MDA-MB-231 [16] = test: Cell cycle arrest in human MDA-MB-231 cells assessed as accumulation at G2 phase at 1 to 10 uM incubated for 16 hrs by flow cytometry; format: functional, cell-based
MDA-MB-231 [17] = test: Cell cycle arrest in human MDA-MB-231 cells assessed as accumulation at S-phase at 1 to 10 uM incubated for 16 hrs by flow cytometry; format: functional, cell-based
Calf thymus DNA [18] = test: Binding affinity to calf thymus DNA assessed as binding constant at 1 uM incubated for 24 hrs by competitive dialysis technique; format: nucleic-acid assay; details: Bos taurus
Calf thymus DNA [19] = test: Binding affinity to calf thymus DNA assessed as binding constant by emission titration analysis; format: nucleic-acid assay; details: Bos taurus

Row | Compound | inhibition (HCT-116 [1]) | pKR+ [2] | inhibition (MDA-MB-231 [3]) | IC50 (MDA-MB-231 [4]) | IC50 (HCT-116 [5]) | IC50 (HCT-116 [6]) | Activity (MDA-MB-231 [7]) | Activity (MDA-MB-231 [8]) | Activity (MDA-MB-231 [9]) | also measured
1 | CCCCn1c2cccc3c2[c+]2c4c1cccc4n(CCCC)c1cccc(c12)n3CCCC.F[B-](F)(F)F | Active | 23.7 |  |  |  |  |  |  |  | 
2 | CCCn1c2cccc3oc4cccc5c4[c+](c32)c2c1cccc2n5CCC | Active | 19.4 | Active | 77.5 nM | 106 to 111 nM | 21 nM | 13.6% | 2.4% | 1.3% | 
3 | c1cc2[nH]c3cccc4oc5cccc6oc(c1)c2[c+](c34)c65 |  |  |  |  |  |  |  |  |  | pKa [10]: 5.7; inhibition at 10 µM (MDA-MB-231 [3]): 12 to 25%; inhibition at 10 µM (HCT-116 [1]): 12 to 25%
4 | CC[C@@]1(O)C(=O)OCc2c1cc1n(c2=O)Cc2cc3ccccc3nc2-1 [CAMPTOTHECIN] |  |  |  | 28.4 nM | 8.5 nM |  | 73.6% |  |  | Activity (MDA-MB-231 [11]): Active
5 | c1cc2oc3cccc4oc5cccc6oc(c1)c2[c+](c34)c65 |  | 9.1 |  | 448 nM | 708 nM | > 1000 nM | 8.8% | 43.6% | 57.5% | Tm (dsDNA): 57.3 °C; Kb (Calf thymus DNA [12]): 4.1 ×10⁴ /M; viability at 10 µM (MDA-MB-231 [13]): < 1%; viability at 10 µM (HCT-116 [14]): < 1%; Activity (MDA-MB-231 [15]): Active; Activity (MDA-MB-231 [16]): Active; Activity (MDA-MB-231 [17]): inactive; Kb (Calf thymus DNA [18]): 4.1 ×10⁴ /M
6 | CCCn1c2cccc3oc4cccc5oc6cccc1c6[c+](c45)c32 | Active | 14.5 | Active | 87.5 nM | 256 to 321 nM | 38 nM | 12.9% | 27.8% | 30.6% | Kb (Calf thymus DNA [19]): 8.1 ×10⁶ /M
